Test results: ChEMBL document CHEMBL1149770, “Synthesis and antimicrobial studies of novel dichlorofluorophenyl containing aminotriazolothiadiazines” (2008)
Values after ≈ are worked out from the molar mass of the structure shown.

Key:
Aspergillus fumigatus [1] = test: Antifungal activity against Aspergillus fumigatus after 48 hrs […]; format: functional
Klebsiella pneumoniae [2] = test: Antibacterial activity against Klebsiella pneumoniae after 24 hrs by broth dilution technique; format: functional
Method in brief: (§1)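 MIC by broth dilution in nutrient broth with logarithmic serial twofold dilutions of compound. Inoculum approx. 5×10^5 c.f.u actively dividing bacteria. Incubated 24 h at 37 °C, growth monitored visually and spectrophotometrically. MIC taken as the lowest concentration (highest dilution) arresting growth. Ciprofloxacin reference.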

Streptococcus pyogenes [3] = test: Antibacterial activity against Streptococcus pyogenes assessed as inhibition zone diameter after 24 hrs by disc diffusion method
Staphylococcus aureus [4] = test: Antibacterial activity against Staphylococcus aureus ATCC 25923 after 24 hrs by broth dilution technique; format: functional; conditions: ATCC 25923, 24 h; method in brief: as §1
Aspergillus flavus [5] = test: Antifungal activity against Aspergillus flavus after 48 hrs […]; format: functional
Escherichia coli = test: Antibacterial activity against Escherichia coli ATCC 25922 after 24 hrs by broth dilution technique; format: functional; conditions: ATCC 25922, 24 h; method in brief: as §1
Staphylococcus aureus [6] = test: Antibacterial activity against Staphylococcus aureus ATCC 25923 assessed as inhibition zone diameter after 24 hrs […]; format: functional
Method in brief: (§2)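 Disc diffusion on nutrient agar. Inoculum 1-2 × 10^7 c.f.u/ml (0.5 McFarland) spread over the plate surface. Sterile 6.25 mm filter-paper discs soaked in a known concentration of compound. Solvent and growth controls included. Plates incubated inverted 24 h at 37 °C, then inhibition zone diameter measured in mm. Ciprofloxacin reference.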

Talaromyces marneffei [7] = test: Antifungal activity against Penicillium marneffei assessed as inhibition zone diameter […] by agar dilution method; format: functional
Method in brief: (§3)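 Compounds in DMSO placed in punched wells on Sabouraud agar (peptone, glucose, agar, pH 5.7) lawned with saline spore suspension. Plates pre-dried 1 h at 37 °C. Controls in triplicate, incubation at 37 °C for 3-4 days, then inhibition zone diameter read in mm. Amphotericin B reference.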

Pseudomonas aeruginosa [8] = test: Antibacterial activity against Pseudomonas aeruginosa ATCC 27853 assessed as inhibition zone diameter after 24 hrs […]; format: functional; method in brief: as §2
Streptococcus pyogenes [9] = test: Antibacterial activity against Streptococcus pyogenes after 24 hrs by broth dilution technique; format: functional; method in brief: as §1
Candida albicans [10] = test: Antifungal activity against Candida albicans after 48 hrs […]; format: functional
Aspergillus fumigatus [11] = test: Antifungal activity against Aspergillus fumigatus assessed as inhibition zone diameter […] by agar dilution method; format: functional; method in brief: as §3
Pseudomonas aeruginosa [12] = test: Antibacterial activity against Pseudomonas aeruginosa ATCC 27853 after 24 hrs by broth dilution technique; format: functional; conditions: ATCC 27853, 24 h; method in brief: as §1
Talaromyces marneffei [13] = test: Antifungal activity against Penicillium marneffei after 48 hrs […]; format: functional
Klebsiella pneumoniae [14] = test: Antibacterial activity against Klebsiella pneumoniae assessed as inhibition zone diameter after 24 hrs […]; format: functional; method in brief: as §2
[15] = test system: Trichophyton mentagrophytes; test: Antifungal activity against Trichophyton mentagrophytes after 48 hrs […]; format: functional
Candida albicans [16] = test: Antifungal activity against Candida albicans assessed as inhibition zone diameter […] by agar dilution method; format: functional; method in brief: as §3
[17] = test system: Trichophyton mentagrophytes; test: Antifungal activity against Trichophyton mentagrophytes assessed as inhibition zone diameter […] by agar dilution method; format: functional; method in brief: as §3
Aspergillus flavus [18] = test: Antifungal activity against Aspergillus flavus assessed as inhibition zone diameter […] by agar dilution method; format: functional; method in brief: as §3

Row | Structure (SMILES) | MIC (Aspergillus fumigatus [1]) [µg/mL] | MIC (Klebsiella pneumoniae [2]) [µg/mL] | inhibition zone (IZ) (Streptococcus pyogenes [3]) [mm] | MIC (Staphylococcus aureus [4]) [µg/mL] | MIC (Aspergillus flavus [5]) [µg/mL] | MIC (Escherichia coli) [µg/mL] | inhibition zone (IZ) (Staphylococcus aureus [6]) [mm] | inhibition zone (IZ) (Talaromyces marneffei [7]) [mm] | inhibition zone (IZ) (Pseudomonas aeruginosa [8]) [mm] | MIC (Streptococcus pyogenes [9]) [µg/mL] | MIC (Candida albicans [10]) [µg/mL] | inhibition zone (IZ) (Aspergillus fumigatus [11]) [mm] | MIC (Pseudomonas aeruginosa [12]) [µg/mL] | MIC (Talaromyces marneffei [13]) [µg/mL] | inhibition zone (IZ) (Klebsiella pneumoniae [14]) [mm] | MIC [15] [µg/mL] | inhibition zone (IZ) (Candida albicans [16]) [mm] | inhibition zone (IZ) [17] [mm] | inhibition zone (IZ) (Aspergillus flavus [18]) [mm]
1 | Cc1cccc(C)c1NC1=Nn2c(nnc2-c2cc(F)c(Cl)cc2Cl)SC1 | 25 (≈ 59.2 µM) | 12.5 (≈ 29.6 µM) | 21 | 6.25 (≈ 14.8 µM) | 6.25 (≈ 14.8 µM) | 12.5 (≈ 29.6 µM) | 23 | 12 | 15 | 6.25 (≈ 14.8 µM) | 12.5 (≈ 29.6 µM) | 10 | 6.25 (≈ 14.8 µM) | 12.5 (≈ 29.6 µM) | 12 | 6.25 (≈ 14.8 µM) | 15 | 19 | 24
2 | Nn1c(SCC(=O)Nc2ccc(Cl)cc2)nnc1-c1cc(F)c(Cl)cc1Cl | 12.5 (≈ 28 µM) | 12.5 (≈ 28 µM) | 10 | 12.5 (≈ 28 µM) | 25 (≈ 56 µM) | 12.5 (≈ 28 µM) | 17 | 17 | 18 | 25 (≈ 56 µM) | 12.5 (≈ 28 µM) | 15 | 12.5 (≈ 28 µM) | 12.5 (≈ 28 µM) | 12 | 25 (≈ 56 µM) | 12 | 8 | 10
3 | Cc1ccc(NC(=O)CSc2nnc(-c3cc(F)c(Cl)cc3Cl)n2N)cc1 | 6.25 (≈ 14.7 µM) | 6.25 (≈ 14.7 µM) | 22 | 6.25 (≈ 14.7 µM) | 6.25 (≈ 14.7 µM) | 6.25 (≈ 14.7 µM) | 25 | 23 | 31 | 6.25 (≈ 14.7 µM) | 6.25 (≈ 14.7 µM) | 20 | 6.25 (≈ 14.7 µM) | 6.25 (≈ 14.7 µM) | 20 | 6.25 (≈ 14.7 µM) | 18 | 18 | 22
4 | COc1ccc(NC2=Nn3c(nnc3-c3cc(F)c(Cl)cc3Cl)SC2)cc1 | 12.5 (≈ 29.5 µM) | 12.5 (≈ 29.5 µM) | 16 | 6.25 (≈ 14.7 µM) | 6.25 (≈ 14.7 µM) | > 100 | 22 | – | 15 | 12.5 (≈ 29.5 µM) | 6.25 (≈ 14.7 µM) | 12 | 25 (≈ 58.9 µM) | > 100 | 12 | 12.5 (≈ 29.5 µM) | 19 | 13 | 18
5 | Fc1cc(-c2nnc3n2N=C(Nc2cc(Cl)c(Cl)cc2Cl)CS3)c(Cl)cc1Cl | 6.25 (≈ 12.6 µM) | 6.25 (≈ 12.6 µM) | 23 | 6.25 (≈ 12.6 µM) | 6.25 (≈ 12.6 µM) | 6.25 (≈ 12.6 µM) | 24 | 24 | 32 | 6.25 (≈ 12.6 µM) | 6.25 (≈ 12.6 µM) | 19 | 6.25 (≈ 12.6 µM) | 6.25 (≈ 12.6 µM) | 20 | 6.25 (≈ 12.6 µM) | 20 | 18 | 23
6 | Fc1cc(-c2nnc3n2N=C(Nc2ccccc2C(F)(F)F)CS3)c(Cl)cc1Cl | 6.25 (≈ 13.5 µM) | 6.25 (≈ 13.5 µM) | 23 | 6.25 (≈ 13.5 µM) | 6.25 (≈ 13.5 µM) | 6.25 (≈ 13.5 µM) | 22 | 21 | 30 | 6.25 (≈ 13.5 µM) | 6.25 (≈ 13.5 µM) | 21 | 6.25 (≈ 13.5 µM) | 6.25 (≈ 13.5 µM) | 21 | 6.25 (≈ 13.5 µM) | 18 | 17 | 21
7 | Cc1ccc(NC2=Nn3c(nnc3-c3cc(F)c(Cl)cc3Cl)SC2)c(C)c1 | 25 (≈ 59.2 µM) | 12.5 (≈ 29.6 µM) | 11 | > 100 | 12.5 (≈ 29.6 µM) | 12.5 (≈ 29.6 µM) | – | – | 18 | 12.5 (≈ 29.6 µM) | 25 (≈ 59.2 µM) | 9 | 12.5 (≈ 29.6 µM) | > 100 | 14 | 12.5 (≈ 29.6 µM) | 8 | 12 | 15
8 | CCOc1ccc(NC2=Nn3c(nnc3-c3cc(F)c(Cl)cc3Cl)SC2)cc1 | 12.5 (≈ 28.5 µM) | 12.5 (≈ 28.5 µM) | – | 6.25 (≈ 14.3 µM) | 25 (≈ 57 µM) | > 100 | 20 | 17 | 15 | – | 12.5 (≈ 28.5 µM) | 15 | 25 (≈ 57 µM) | 12.5 (≈ 28.5 µM) | 12 | > 100 | 12 | – | 10
9 | Fc1cc(-c2nnc3n2N=C(Nc2ccc(Cl)cc2Cl)CS3)c(Cl)cc1Cl | 6.25 (≈ 13.5 µM) | 12.5 (≈ 27 µM) | – | > 100 | 25 (≈ 54 µM) | 12.5 (≈ 27 µM) | – | 12 | – | – | 12.5 (≈ 27 µM) | 19 | > 100 | 12.5 (≈ 27 µM) | 17 | 12.5 (≈ 27 µM) | 15 | 11 | 8
10 | Fc1cc(-c2nnc3n2N=C(Nc2ccc(Cl)cc2)CS3)c(Cl)cc1Cl | 6.25 (≈ 14.6 µM) | 6.25 (≈ 14.6 µM) | 25 | 6.25 (≈ 14.6 µM) | 6.25 (≈ 14.6 µM) | 6.25 (≈ 14.6 µM) | 24 | 15 | 32 | 6.25 (≈ 14.6 µM) | 6.25 (≈ 14.6 µM) | 18 | 6.25 (≈ 14.6 µM) | 12.5 (≈ 29.2 µM) | 20 | 12.5 (≈ 29.2 µM) | 16 | 11 | 20
